According to ChEMBL document CHEMBL1177647, “Synthesis and characterization of novel phenylindoles as potential probes for imaging of β-amyloid plaques in the brain” (Bioorg Med Chem, 2010):

How the values were obtained:
[1] = test system: Brain; assay: Biodistribution in ddY mouse brain at 0.2 to 0.4 uCi, iv after 10 mins; type: ADME, organism-based; conditions: in vivo
Method in brief: (§1)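 Radiotracer (0.2–0.4 μCi) given as a single tail-vein injection of 100 μL saline containing 10 μL ethanol to normal ddY mice (5 weeks old, 25–30 g). Mice were sacrificed at set times after injection. Organs were excised and weighed, and radioactivity was counted in an automatic gamma counter.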

[2] = test system: Kidney; assay: Biodistribution in ddY mouse kidney at 0.2 to 0.4 uCi, iv after 30 mins; type: ADME, organism-based; conditions: in vivo, 0.5 h; method in brief: as §1
[3] = test system: Spleen; assay: Biodistribution in ddY mouse spleen at 0.2 to 0.4 uCi, iv after 2 mins; type: ADME, organism-based; conditions: in vivo; method in brief: as §1
[4] = test system: Heart; assay: Biodistribution in ddY mouse heart at 0.2 to 0.4 uCi, iv after 2 mins; type: ADME, organism-based; conditions: in vivo; method in brief: as §1
[5] = test system: Stomach; assay: Biodistribution in ddY mouse stomach at 0.2 to 0.4 uCi, iv after 30 mins measured per gram of organ; type: ADME, organism-based; conditions: in vivo, 0.5 h; method in brief: as §1
[6] = test system: Kidney; assay: Biodistribution in ddY mouse kidney at 0.2 to 0.4 uCi, iv after 10 mins; type: ADME, organism-based; conditions: in vivo; method in brief: as §1
[7] = test system: Brain; assay: Biodistribution in ddY mouse brain at 0.2 to 0.4 uCi, iv after 30 mins; type: ADME, organism-based; conditions: in vivo, 0.5 h; method in brief: as §1
[8] = test system: Intestine; assay: Biodistribution in ddY mouse intestine at 0.2 to 0.4 uCi, iv after 60 mins; type: ADME, organism-based; conditions: in vivo, 1 h; method in brief: as §1
[9] = test system: Kidney; assay: Biodistribution in ddY mouse kidney at 0.2 to 0.4 uCi, iv after 2 mins; type: ADME, organism-based; conditions: in vivo; method in brief: as §1
[10] = test system: Pancreas; assay: Biodistribution in ddY mouse pancreas at 0.2 to 0.4 uCi, iv after 2 mins; type: ADME, organism-based; conditions: in vivo; method in brief: as §1
[11] = test system: Pancreas; assay: Biodistribution in ddY mouse pancreas at 0.2 to 0.4 uCi, iv after 60 mins; type: ADME, organism-based; conditions: in vivo, 1 h; method in brief: as §1
[12] = test system: Brain; assay: Biodistribution in ddY mouse brain at 0.2 to 0.4 uCi, iv after 60 mins; type: ADME, organism-based; conditions: in vivo, 1 h; method in brief: as §1
[13] = test system: Spleen; assay: Biodistribution in ddY mouse spleen at 0.2 to 0.4 uCi, iv after 60 mins; type: ADME, organism-based; conditions: in vivo, 1 h; method in brief: as §1
[14] = test system: Intestine; assay: Biodistribution in ddY mouse intestine at 0.2 to 0.4 uCi, iv after 2 mins; type: ADME, organism-based; conditions: in vivo; method in brief: as §1
[15] = test system: Blood; assay: Biodistribution in ddY mouse blood at 0.2 to 0.4 uCi, iv after 2 mins; type: ADME, organism-based; conditions: in vivo; method in brief: as §1
[16] = test system: Pancreas; assay: Biodistribution in ddY mouse pancreas at 0.2 to 0.4 uCi, iv after 30 mins; type: ADME, organism-based; conditions: in vivo, 0.5 h; method in brief: as §1
[17] = test system: Heart; assay: Biodistribution in ddY mouse heart at 0.2 to 0.4 uCi, iv after 30 mins; type: ADME, organism-based; conditions: in vivo, 0.5 h; method in brief: as §1
[18] = test system: Intestine; assay: Biodistribution in ddY mouse intestine at 0.2 to 0.4 uCi, iv after 30 mins; type: ADME, organism-based; conditions: in vivo, 0.5 h; method in brief: as §1
[19] = test system: Blood; assay: Biodistribution in ddY mouse blood at 0.2 to 0.4 uCi, iv after 60 mins; type: ADME, organism-based; conditions: in vivo, 1 h; method in brief: as §1
[20] = test system: Spleen; assay: Biodistribution in ddY mouse spleen at 0.2 to 0.4 uCi, iv after 30 mins; type: ADME, organism-based; conditions: in vivo, 0.5 h; method in brief: as §1
[21] = test system: Blood; assay: Biodistribution in ddY mouse blood at 0.2 to 0.4 uCi, iv after 10 mins; type: ADME, organism-based; conditions: in vivo; method in brief: as §1
[22] = test system: Intestine; assay: Biodistribution in ddY mouse intestine at 0.2 to 0.4 uCi, iv after 10 mins; type: ADME, organism-based; conditions: in vivo; method in brief: as §1
[23] = test system: Heart; assay: Biodistribution in ddY mouse heart at 0.2 to 0.4 uCi, iv after 10 mins; type: ADME, organism-based; conditions: in vivo; method in brief: as §1
[24] = test system: Liver; assay: Biodistribution in ddY mouse liver at 0.2 to 0.4 uCi, iv after 30 mins; type: ADME, organism-based; conditions: in vivo, 0.5 h; method in brief: as §1
[25] = test system: Blood; assay: Biodistribution in ddY mouse blood at 0.2 to 0.4 uCi, iv after 30 mins; type: ADME, organism-based; conditions: in vivo, 0.5 h; method in brief: as §1
[26] = test system: Liver; assay: Biodistribution in ddY mouse liver at 0.2 to 0.4 uCi, iv after 2 mins; type: ADME, organism-based; conditions: in vivo; method in brief: as §1
[27] = test system: Liver; assay: Biodistribution in ddY mouse liver at 0.2 to 0.4 uCi, iv after 10 mins; type: ADME, organism-based; conditions: in vivo; method in brief: as §1
[28] = test system: Stomach; assay: Biodistribution in ddY mouse stomach at 0.2 to 0.4 uCi, iv after 2 mins measured per gram of organ; type: ADME, organism-based; conditions: in vivo; method in brief: as §1
[29] = test system: Liver; assay: Biodistribution in ddY mouse liver at 0.2 to 0.4 uCi, iv after 60 mins; type: ADME, organism-based; conditions: in vivo, 1 h; method in brief: as §1
[30] = test system: Kidney; assay: Biodistribution in ddY mouse kidney at 0.2 to 0.4 uCi, iv after 60 mins; type: ADME, organism-based; conditions: in vivo, 1 h; method in brief: as §1
[31] = test system: Stomach; assay: Biodistribution in ddY mouse stomach at 0.2 to 0.4 uCi, iv after 60 mins measured per gram of organ; type: ADME, organism-based; conditions: in vivo, 1 h; method in brief: as §1
[32] = test system: Stomach; assay: Biodistribution in ddY mouse stomach at 0.2 to 0.4 uCi, iv after 10 mins measured per gram of organ; type: ADME, organism-based; conditions: in vivo; method in brief: as §1
[33] = test system: Brain; assay: Biodistribution in ddY mouse brain at 0.2 to 0.4 uCi, iv after 2 mins; type: ADME, organism-based; conditions: in vivo; method in brief: as §1
[34] = test system: Heart; assay: Biodistribution in ddY mouse heart at 0.2 to 0.4 uCi, iv after 60 mins; type: ADME, organism-based; conditions: in vivo, 1 h; method in brief: as §1
[35] = test system: Spleen; assay: Biodistribution in ddY mouse spleen at 0.2 to 0.4 uCi, iv after 10 mins; type: ADME, organism-based; conditions: in vivo; method in brief: as §1
[36] = test system: Pancreas; assay: Biodistribution in ddY mouse pancreas at 0.2 to 0.4 uCi, iv after 10 mins; type: ADME, organism-based; conditions: in vivo; method in brief: as §1
[37] = Displacement of [125I]IMPY from amyloid beta42 by gamma counting
[38] = test system: Brain; assay: In vivo binding affinity to amyloid beta 42 in Tg2576 mouse brain by neuropathological staining; type: ADME, organism-based

Row | Drug uptake [1] [% ID/g] | Drug uptake [2] [% ID/g] | Drug uptake [3] [% ID/g] | Drug uptake [4] [% ID/g] | Drug uptake [5] [%ID] | Drug uptake [6] [% ID/g] | Drug uptake [7] [% ID/g] | Drug uptake [8] [% ID/g] | Drug uptake [9] [% ID/g] | Drug uptake [10] [% ID/g] | Drug uptake [11] [% ID/g] | Drug uptake [12] [% ID/g] | Drug uptake [13] [% ID/g] | Drug uptake [14] [% ID/g] | Drug uptake [15] [% ID/g] | Drug uptake [16] [% ID/g] | Drug uptake [17] [% ID/g] | Drug uptake [18] [% ID/g] | Drug uptake [19] [% ID/g] | Ki [37] [nM] | SMILES | also measured
1 | 2.07 | 2.89 | 4.22 | 7.72 | 2.67 | 4.96 | 1.36 | 20.35 | 8.76 | 4.54 | 1.29 | 1.16 | 2.02 | 1.9 | 3.59 | 1.95 | 1.47 | 12.32 | 0.74 |  | COc1ccc(-c2cc3cc([125I])ccc3[nH]2)cc1 | Drug uptake [20]: 2.96 % ID/g; Drug uptake [21]: 1.97 % ID/g; Drug uptake [22]: 6.85 % ID/g; Drug uptake [23]: 2.97 % ID/g; Drug uptake [24]: 10.38 % ID/g; Drug uptake [25]: 1.38 % ID/g; Drug uptake [26]: 17.81 % ID/g; Drug uptake [27]: 13.96 % ID/g; Drug uptake [28]: 0.72 %ID; Drug uptake [29]: 8.22 % ID/g; Drug uptake [30]: 2.05 % ID/g; Drug uptake [31]: 3.06 %ID; Drug uptake [32]: 1.38 %ID; Drug uptake [33]: 2.11 % ID/g; Drug uptake [34]: 1.06 % ID/g; Drug uptake [35]: 3.43 % ID/g; Drug uptake [36]: 3.94 % ID/g
2 | 1.68 | 3.84 | 7.83 | 5.68 | 2.55 | 4.31 | 1.42 | 9.48 | 5.53 | 2.31 | 1.27 | 0.83 | 5.89 | 0.97 | 3.77 | 2.12 | 2.96 | 8.54 | 0.8 |  | CNc1ccc(-c2cc3cc([125I])ccc3[nH]2)cc1 | Drug uptake [20]: 10.34 % ID/g; Drug uptake [21]: 1.71 % ID/g; Drug uptake [22]: 3.57 % ID/g; Drug uptake [23]: 3.59 % ID/g; Drug uptake [24]: 23.07 % ID/g; Drug uptake [25]: 1.36 % ID/g; Drug uptake [26]: 22.85 % ID/g; Drug uptake [27]: 26.83 % ID/g; Drug uptake [28]: 0.52 %ID; Drug uptake [29]: 15.89 % ID/g; Drug uptake [30]: 2.61 % ID/g; Drug uptake [31]: 1.68 %ID; Drug uptake [32]: 1.34 %ID; Drug uptake [33]: 1.1 % ID/g; Drug uptake [34]: 1.88 % ID/g; Drug uptake [35]: 19.67 % ID/g; Drug uptake [36]: 2.87 % ID/g

Second part, the compound before the results:

Row | SMILES | Drug uptake [1] [% ID/g] | Drug uptake [2] [% ID/g] | Drug uptake [3] [% ID/g] | Drug uptake [4] [% ID/g] | Drug uptake [5] [%ID] | Drug uptake [6] [% ID/g] | Drug uptake [7] [% ID/g] | Drug uptake [8] [% ID/g] | Drug uptake [9] [% ID/g] | Drug uptake [10] [% ID/g] | Drug uptake [11] [% ID/g] | Drug uptake [12] [% ID/g] | Drug uptake [13] [% ID/g] | Drug uptake [14] [% ID/g] | Drug uptake [15] [% ID/g] | Drug uptake [16] [% ID/g] | Drug uptake [17] [% ID/g] | Drug uptake [18] [% ID/g] | Drug uptake [19] [% ID/g] | Ki [37] [nM] | also measured
3 | OCCOc1ccc(-c2cc3cc(I)ccc3[nH]2)cc1 |  |  |  |  |  |  |  |  |  |  |  |  |  |  |  |  |  |  |  | 25.9 | 
4 | CN(C)c1ccc(-n2ccc3cc(I)ccc32)cc1 |  |  |  |  |  |  |  |  |  |  |  |  |  |  |  |  |  |  |  | > 10000 | 
5 | COc1ccc(-c2cc3cc(I)ccc3[nH]2)cc1 |  |  |  |  |  |  |  |  |  |  |  |  |  |  |  |  |  |  |  | 20.2 | Activity [38]: Active
